Results as given in ChEMBL document CHEMBL1136807, “CC-1065 analogues bearing different DNA-binding subunits: synthesis, antitumor activity, and preliminary toxicity study” (J Med Chem, 2003).

Tests used:
[1] = test system: L1210; assay: Compound was tested in vitro against L1210 leukemia cells; type: functional, cell-based; details: Mus musculus
Procedure, shortened: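 L1210 murine leukemia cells exposed to drug for 48 h; IC50 reported in nM.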

[2] = test system: Mus musculus; assay: Increase in life span of mice bearing L1210 leukemia after administration of 100 […] compound; type: functional
Procedure, shortened: (§1)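 In vivo antitumor test in mice bearing L1210 leukemia, read out as increase in life span (ILS). Body weight was monitored. The optimal dose was defined as the dose giving the best antitumor efficacy with body weight loss ≤15%.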

[3] = test system: Mus musculus; assay: Days until first mouse died treated with 100 […] compound; no death; type: functional, organism-based
[4] = test system: Mus musculus; assay: Increase in life span of mice bearing L1210 leukemia after administration of 67 […] compound; type: functional; procedure, shortened: as §1
[5] = test system: Mus musculus; assay: Increase in life span of mice bearing L1210 leukemia after administration of 45 […] compound; type: functional; procedure, shortened: as §1
[6] = test system: Mus musculus; assay: Number of mice bearing L1210 leukemia that survived after 30 days, after administration of 100 […] compound; type: functional; procedure, shortened: as §1
[7] = test system: Mus musculus; assay: Number of mice bearing L1210 leukemia that survived after 30 days, after administration of 67 […] compound; type: functional; procedure, shortened: as §1
[8] = test system: Mus musculus; assay: Number of mice surviving on day 180 treated with 100 […] compound; 8/8; type: functional, organism-based
[9] = test system: Mus musculus; assay: Weight change in mice bearing L1210 leukemia after administration of 100 […] compound; type: functional
[10] = test system: Mus musculus; assay: Weight change in mice bearing L1210 leukemia after administration of 45 […] compound; type: functional
[11] = test system: Mus musculus; assay: Weight change in mice bearing L1210 leukemia after administration of 67 […] compound; type: functional
[12] = test system: Mus musculus; assay: Number of mice bearing L1210 leukemia that survived after 30 days, after administration of 45 µg/kg compound
[13] = test system: Mus musculus; assay: Days until first mouse died treated with 100 […] compound; type: functional
Procedure, shortened: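 Delayed-toxicity study in non-tumor-bearing BDF1 mice: single ip dose given on day 0, then animals observed for up to 180 days. Recorded the day the first mouse died and the number of mice alive on day 180, with 6–8 mice per group.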

[14] = test system: Mus musculus; assay: Number of mice surviving on day 180 treated with 100 […] compound; 5/8; type: functional, organism-based
[15] = test system: Mus musculus; assay: Increase in life span of mice bearing L1210 leukemia after administration of 620 […] compound; type: functional; procedure, shortened: as §1
[16] = test system: Mus musculus; assay: Increase in life span of mice bearing L1210 leukemia after administration of 298 […] compound; type: functional; procedure, shortened: as §1
[17] = test system: Mus musculus; assay: Increase in life span of mice bearing L1210 leukemia after administration of 498 […] compound; type: functional; procedure, shortened: as §1
[18] = test system: Mus musculus; assay: Number of mice bearing L1210 leukemia that survived after 30 days, after administration of 298 […] compound; type: functional; procedure, shortened: as §1
[19] = test system: Mus musculus; assay: Number of mice bearing L1210 leukemia that survived after 30 days, after administration of 620 […] compound; type: functional; procedure, shortened: as §1
[20] = test system: Mus musculus; assay: Weight change in mice bearing L1210 leukemia after administration of 298 […] compound; type: functional
[21] = test system: Mus musculus; assay: Weight change in mice bearing L1210 leukemia after administration of 498 […] compound; type: functional
[22] = test system: Mus musculus; assay: Weight change in mice bearing L1210 leukemia after administration of 620 […] compound; type: functional
[23] = test system: Mus musculus; assay: Number of mice bearing L1210 leukemia that survived after 30 days, after administration of 498 µg/kg compound
[24] = test system: Mus musculus; assay: Increase in life span of mice bearing L1210 leukemia after administration of 30 […] compound; type: functional; procedure, shortened: as §1
[25] = test system: Mus musculus; assay: Number of mice surviving on day 180 treated with 100 […] compound; 7/7; type: functional, organism-based
[26] = test system: Mus musculus; assay: Weight change in mice bearing L1210 leukemia after administration of 30 […] compound; type: functional
[27] = test system: Mus musculus; assay: Number of mice bearing L1210 leukemia that survived after 30 days, after administration of 30 ug/kg compound

Structure (SMILES) | IC50 [1] | ILS at 100 mg/kg [2] | Days [3] | ILS at 67 mg/kg [4] | ILS at 45 mg/kg [5] | Survivors [6] | Survivors [7] | No. of mice [8] | Weight change [9] | Weight change [10] | Weight change [11] | Survivors [12] | also measured
O=C(Nc1ccc2[nH]c(C(=O)N3CC(CCl)c4c3cc(O)c3ccccc43)cc2c1)c1cc2cc([N+](=O)[O-])ccc2o1 (racemic) | 0.44 nM | 173% | No death | 147% | 120% | 0 | 0 | Mice surviving 8/8 | -5% | 2% | -2% | 0 | 
COc1ccc2[nH]c(C(=O)Nc3ccc4[nH]c(C(=O)N5CC(CCl)c6c5cc(O)c5ccccc65)cc4c3)cc2c1 (racemic) | 5.7 nM | 53% |  | 93% | 93% | 0 | 0 |  | -15% | 2% | 3% | 0 | Days [13]: 35; No. of mice [14]: Mice surviving 5/8
O=C(Nc1ccc2[nH]c(/C=C/C(=O)N3CC(CCl)c4c3cc(O)c3ccccc43)cc2c1)c1cc2ccccc2[nH]1 (racemic) | 1 nM |  | No death |  |  |  |  | Mice surviving 8/8 |  |  |  |  | ILS at 620 mg/kg [15]: 147%; ILS at 298 mg/kg [16]: 157%; ILS at 498 mg/kg [17]: 231%; Survivors [18]: 0; Survivors [19]: 0; Weight change [20]: 0%; Weight change [21]: 0%; Weight change [22]: -13%; Survivors [23]: 1
CC(=O)Nc1ccc2[nH]c(C(=O)Nc3ccc4[nH]c(C(=O)N5CC(CCl)c6c5cc(O)c5ccccc65)cc4c3)cc2c1 (racemic) | 2.5 nM |  |  |  |  |  |  |  |  |  |  |  | 
O=C(Nc1ccc2[nH]c(C(=O)N3CC(CCl)c4c3cc(O)c3ccccc43)cc2c1)c1cc2cc(F)ccc2o1 (racemic) | 0.85 nM |  | No death | 147% | 107% |  | 0 |  |  | 5% | 0% | 0 | ILS at 30 mg/kg [24]: 67%; No. of mice [25]: Mice surviving 7/7; Weight change [26]: 5%; Survivors [27]: 0
COc1cccc2c1C(=O)c1c(O)c3c(c(O)c1C2=O)C[C@@](O)(C(=O)CO)C[C@@H]3O[C@H]1C[C@H](N)[C@H](O)[C@H](C)O1 [DOXORUBICIN] | 179 nM |  |  |  |  |  |  |  |  |  |  |  | 
